From ChEMBL document CHEMBL1156912, “Subtlety of the structure-affinity and structure-efficacy relationships around a nonpeptide oxytocin receptor agonist” (J Med Chem, 2010) come the findings set out here.

Active and inactive are the calls of the source. The rule behind the calls is not given here.

One assay addresses T1, Oxytocin receptor (Homo sapiens, UniProt P30559).
T1 sequence (P30559 whole entry): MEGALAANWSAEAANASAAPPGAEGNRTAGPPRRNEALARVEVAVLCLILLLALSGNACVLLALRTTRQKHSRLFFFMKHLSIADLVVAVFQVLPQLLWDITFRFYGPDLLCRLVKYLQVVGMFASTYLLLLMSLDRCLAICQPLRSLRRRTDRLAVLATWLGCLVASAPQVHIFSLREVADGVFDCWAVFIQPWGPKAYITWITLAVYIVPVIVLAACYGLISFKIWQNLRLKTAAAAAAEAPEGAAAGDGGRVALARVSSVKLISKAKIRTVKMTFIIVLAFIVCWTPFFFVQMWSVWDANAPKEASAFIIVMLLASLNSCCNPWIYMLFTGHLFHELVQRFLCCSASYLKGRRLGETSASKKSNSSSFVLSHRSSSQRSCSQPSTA
Nature of the assay: Displacement of [3H]AVP from human oxytocin receptor expressed in CHO cells. The class given is cell-based. Conditions: read-out: Ki. In a few lines: (§1)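 Membranes came from CHO cells stably expressing the human receptor; OT-R and V1a-R cells were treated overnight with 5 mM butyrate. Membrane protein was 10–15 μg (OT, V1a) or 5 μg (V2), incubated 30 min at 30 °C in 50 mM Tris-HCl, 5 mM MgCl2, 1 mg/mL BSA, pH 7.4, with 1–2 nM [3H]AVP and competitor 0.1 pM–100 μM. Nonspecific binding: 10 μM AVP. Filtration, then Ki via Cheng–Prusoff. Mean ± SEM of ≥3 experiments in triplicate.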
(In a radioligand displacement assay an active substance lowers the binding of a labelled ligand.)

Assay [1] deals with T2, Oxytocin receptor (Homo sapiens) (UniProt P30559).
T2 sequence (whole entry): T1 sequence (P30559 whole entry)
Description: Activity at human oxytocin receptor expressed in CHO cells assessed as inhibition of agonist-induced inositol phosphate accumulation at 10 uM. Also noted: scale not given: the % may be the effect or the level left. The class given is functional, cell-based.

In assay [2] the target is T3, Vasopressin V1a receptor (Homo sapiens, UniProt P37288). Description: Displacement of [3H]AVP from human vasopressin V1a receptor expressed in CHO cells. The class given is cell-based. The note with it: read-out: Ki. An outline of the steps: as §1
Target sequence in this assay (P37288 whole entry): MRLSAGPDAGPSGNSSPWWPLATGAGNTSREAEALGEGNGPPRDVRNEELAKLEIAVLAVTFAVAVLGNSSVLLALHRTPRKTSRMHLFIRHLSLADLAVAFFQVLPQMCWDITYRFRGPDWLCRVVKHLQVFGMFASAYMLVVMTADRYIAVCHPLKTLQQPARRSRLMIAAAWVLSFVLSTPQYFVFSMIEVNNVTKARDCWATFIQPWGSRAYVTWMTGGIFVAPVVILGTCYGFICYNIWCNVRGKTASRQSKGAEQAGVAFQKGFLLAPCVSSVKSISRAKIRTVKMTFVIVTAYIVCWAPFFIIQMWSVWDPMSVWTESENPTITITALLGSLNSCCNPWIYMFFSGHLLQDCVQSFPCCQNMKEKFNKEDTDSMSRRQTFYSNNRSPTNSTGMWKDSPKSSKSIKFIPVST
In assay [3] the target is T4, Vasopressin V2 receptor (Homo sapiens, UniProt P30518). Nature of the assay: Displacement of [3H]AVP from human vasopressin V2 receptor expressed in CHO cells. In kind it is cell-based. The note with it: read-out: Ki. An outline of the steps:
as §1

Assay [4] addresses T4, Vasopressin V2 receptor. Description: Activity at human vasopressin V2 receptor expressed in CHO cells assessed as inhibition of agonist-induced cAMP accumulation at 10 uM. The class given is functional, cell-based. Also noted: Activity: scale not given: the % may be the effect or the level left. In general terms: Changes in cAMP serve as a functional read-out for many G protein-coupled receptors.

Assay [5] deals with T3, Vasopressin V1a receptor. Nature of the assay: Activity at human vasopressin V1a receptor expressed in CHO cells assessed as inositol phosphate accumulation up to 100 uM. In kind it is functional, cell-based. In a few lines:
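Human V1a-expressing CHO cells, 80000 cells/well, exposed to ligand for 30 min at 37 °C. IP1 was measured by HTRF IP-One. EC50 (K_act) from the dose–response curve. Emax is relative to the 1 μM AVP maximum. Weak responses are reported as % of AVP maximum at 1 μM ligand.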
Target sequence in this assay (P37288 whole entry, looked up): as the sequence (P37288 whole entry) above

Assay [6] addresses T4, Vasopressin V2 receptor. Description: Activity at human vasopressin V2 receptor expressed in CHO cells assessed as cAMP accumulation up to 100 uM. In kind it is functional, cell-based. In a few lines:
(§2)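 V2-R agonism in CHO cells at 1000 cells/well, stimulated 30 min at 37 °C in D-MEM containing 0.1 mM Ro-20-1724 and 1 mg/mL BSA. cAMP was read by cAMP dynamic 2 HTRF. K_act from the sigmoidal fit. Emax is % of the 0.1 μM AVP response. Single-concentration values are % of AVP maximum.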

Assay [7] addresses T3, Vasopressin V1a receptor. Nature of the assay: Activity at human vasopressin V1a receptor expressed in CHO cells assessed as inhibition of agonist-induced inositol phosphate accumulation at 10 uM. In kind it is functional, cell-based. Also on record: scale not given: the % may be the effect or the level left. An outline of the steps:
(§3)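 Human V1a receptor in stably transfected CHO cells, seeded at 80000 cells/well overnight. Cells were preincubated 10 min at 37 °C with ligand (10 fM–100 μM, ≤1% final DMSO), then challenged with 2 nM AVP for 30 min. IP1 was read by IP-One HTRF. K_inact was derived by Cheng–Prusoff-type correction using AVP K_act 1.20 nM. Fixed-concentration lines are % inhibition, n = 2.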
Target sequence in this assay (P37288 whole entry, looked up): as the sequence (P37288 whole entry) above

In assay [8] the target is T3, Vasopressin V1a receptor. Nature of the assay: Activity at human vasopressin V1a receptor expressed in CHO cells assessed as inhibition of agonist-induced inositol phosphate accumulation at 100 uM. In kind it is functional, cell-based. Also on record: scale not given: the % may be the effect or the level left. In a few lines:
as §3
Target sequence in this assay (P37288 whole entry, looked up): as the sequence (P37288 whole entry) above

The target of assay [9] is T4, Vasopressin V2 receptor. Description: Activity at human vasopressin V2 receptor expressed in CHO cells assessed as inhibition of agonist-induced cAMP accumulation at 100 uM. In kind it is functional, cell-based. Also noted: scale not given: the % may be the effect or the level left.
Assay [10] concerns the target T4, Vasopressin V2 receptor. Description: Activity at human vasopressin V2 receptor expressed in CHO cells assessed as cAMP accumulation at 10 uM. In kind it is functional, cell-based. In a few lines:
as §2

T4 sequence (P30518 whole entry): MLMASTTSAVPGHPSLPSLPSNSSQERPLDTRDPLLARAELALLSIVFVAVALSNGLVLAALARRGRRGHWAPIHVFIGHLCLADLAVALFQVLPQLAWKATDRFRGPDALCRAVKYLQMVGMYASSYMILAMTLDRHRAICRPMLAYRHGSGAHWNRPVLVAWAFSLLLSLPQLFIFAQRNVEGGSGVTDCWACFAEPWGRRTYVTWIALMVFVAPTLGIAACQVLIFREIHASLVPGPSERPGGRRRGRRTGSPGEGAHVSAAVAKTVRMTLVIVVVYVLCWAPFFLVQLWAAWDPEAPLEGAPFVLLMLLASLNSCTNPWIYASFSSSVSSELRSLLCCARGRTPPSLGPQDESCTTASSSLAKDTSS

Broadly, the Ki is the equilibrium dissociation constant of an inhibitor or competing ligand from its target. For `CN1CCCN(C(=S)[C@@H]2CCCN2C(=O)NCc2ccc(C(=O)N3Cc4cccn4Cc4ccccc43)c(Cl)c2)CC1`, the Ki at Oxytocin receptor, at Vasopressin V1a receptor [2] and at Vasopressin V2 receptor [3] was above 5 µM throughout. Moreover, the Activity in assay [1] was found to be 17%; on Vasopressin V2 receptor [4], 25%; at Vasopressin V1a receptor [7], 7%; at Vasopressin V1a receptor [8], 92%; on Vasopressin V2 receptor [9] it was 94%; on Vasopressin V2 receptor [10] it was 13%. For the same compound, the outcome at Vasopressin V1a receptor [5] and on Vasopressin V2 receptor [6] was inactive.
